Results reported in ChEMBL document CHEMBL3877264, “Quinolidene-rhodanine conjugates: Facile synthesis and biological evaluation” (Eur J Med Chem, 2017).
In brackets after ≈: the same amount, converted by molar mass.

Experiments:
Format in all cases: functional
Bacillus subtilis [1] = assay: Growth inhibition of Bacillus subtilis NCIM 2079 at 3 ug/ml measured after 12 hrs relative to control; conditions: NCIM 2079, 12 h, read-out: GI
Summary of the method: (§1)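 Bacteria grown in LB at 37 °C and 180 rpm to OD 1. Compounds added to wells, then 0.1% inoculum of 1 OD culture (620 nm). Growth read as OD at 620 nm after 8 h for gram-negative and after 12 h for gram-positive strains.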

Staphylococcus aureus [2] = assay: Growth inhibition of Staphylococcus aureus NCIM 2010 at 30 ug/ml measured after 12 hrs relative to control; conditions: NCIM 2010, 12 h, read-out: GI; summary of the method: as §1
[3] = Antifungal activity against Cryptococcus neoformans NCIM 576 by standard agar method
Summary of the method: (§2)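 MICs determined by standard agar method; DMSO as solvent control.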

Aspergillus flavus = assay: Antifungal activity against Aspergillus flavus NCIM 539 by standard agar method; summary of the method: as §2
[4] = tested on: Mycobacterium tuberculosis; assay: Growth inhibition of Mycobacterium tuberculosis H37Ra ATCC 25177 at dormant stage measured after 12 days by XTT dye based two fold dilution method; conditions: H37Ra ATCC 25177, 288 h
Summary of the method: (§3)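 MTB H37Ra was grown in Dubos medium, then exposed in Mycobacterium pheli minimal medium (pH 6.6) to compounds dissolved in DMSO. The assay ended on day 8 (active) or day 12 (dormant). Viable cells were measured by XTT reduction menadione assay at 470 nm, blank-corrected, relative to vehicle control. Triplicates were expressed as mean ± SD. MIC came from dose-response curves.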

[5] = tested on: Mycobacterium tuberculosis; assay: Growth inhibition of Mycobacterium bovis BCG ATCC 35743 at dormant stage at 3 ug/ml measured after 12 days by nitrate reductase dye based two fold dilution method relative to control; conditions: BCG str. ATCC 35743, 288 h, read-out: GI
Summary of the method: (§4)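 M. bovis BCG was grown in Dubos medium and assayed in Mycobacterium pheli minimal medium (pH 6.6), with compounds from DMSO stocks. Incubation lasted 8 days for active and 12 days for dormant cultures. Viability was read by nitrate reductase at 540 nm against cell-free blanks, with vehicle set as 100% growth. Primary screen was at 30, 10 and 3 µg/ml, in triplicate, mean ± SD. MIC was taken from dose-response curves.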

Escherichia coli [6] = assay: Antibacterial activity against Escherichia coli NCIM 2688 measured after 8 hrs; conditions: NCIM 2688, 8 h; summary of the method: as §1
[7] = tested on: Mycobacterium tuberculosis; assay: Growth inhibition of Mycobacterium bovis BCG ATCC 35743 at dormant stage at 10 ug/ml measured after 12 days by nitrate reductase dye based two fold dilution method relative to control; conditions: BCG str. ATCC 35743, 288 h, read-out: GI; summary of the method: as §4
Candida albicans = assay: Antifungal activity against Candida albicans NCIM 3471 by standard agar method; summary of the method: as §2
Bacillus subtilis [8] = assay: Growth inhibition of Bacillus subtilis NCIM 2079 at 30 ug/ml measured after 12 hrs relative to control; conditions: NCIM 2079, 12 h, read-out: GI; summary of the method: as §1
Staphylococcus aureus [9] = assay: Growth inhibition of Staphylococcus aureus NCIM 2010 at 3 ug/ml measured after 12 hrs relative to control; conditions: NCIM 2010, 12 h, read-out: GI; summary of the method: as §1
Pseudomonas fluorescens [10] = assay: Growth inhibition of Pseudomonas fluorescens NCIM 2036 at 10 ug/ml measured after 8 hrs relative to control; conditions: NCIM 2036, 8 h, read-out: GI; summary of the method: as §1
Staphylococcus aureus [11] = assay: Growth inhibition of Staphylococcus aureus NCIM 2010 at 10 ug/ml measured after 12 hrs relative to control; conditions: NCIM 2010, 12 h, read-out: GI; summary of the method: as §1
[12] = tested on: Mycobacterium tuberculosis; assay: Growth inhibition of Mycobacterium tuberculosis H37Ra ATCC 25177 at active stage measured after 8 days by XTT dye based two fold dilution method; conditions: H37Ra ATCC 25177, 192 h; summary of the method: as §3
Bacillus subtilis [13] = assay: Growth inhibition of Bacillus subtilis NCIM 2079 at 10 ug/ml measured after 12 hrs relative to control; conditions: NCIM 2079, 12 h, read-out: GI; summary of the method: as §1
[14] = tested on: Mycobacterium tuberculosis; assay: Growth inhibition of Mycobacterium bovis BCG ATCC 35743 at dormant stage at 30 ug/ml measured after 12 days by nitrate reductase dye based two fold dilution method relative to control; conditions: BCG str. ATCC 35743, 288 h, read-out: GI; summary of the method: as §4
[15] = Antifungal activity against Fusarium oxysporum NCIM 1332 by standard agar method; summary of the method: as §2
Pseudomonas fluorescens [16] = assay: Growth inhibition of Pseudomonas fluorescens NCIM 2036 at 30 ug/ml measured after 8 hrs relative to control; conditions: NCIM 2036, 8 h, read-out: GI; summary of the method: as §1
Escherichia coli [17] = assay: Growth inhibition of Escherichia coli NCIM 2688 at 10 ug/ml measured after 8 hrs relative to control; conditions: NCIM 2688, 8 h, read-out: GI; summary of the method: as §1
Staphylococcus aureus [18] = assay: Antibacterial activity against of Staphylococcus aureus NCIM 2010 measured after 12 hrs; conditions: NCIM 2010, 12 h; summary of the method: as §1
Pseudomonas fluorescens [19] = assay: Antibacterial activity against Pseudomonas fluorescens NCIM 2036 measured after 8 hrs; conditions: NCIM 2036, 8 h; summary of the method: as §1
Escherichia coli [20] = assay: Growth inhibition of Escherichia coli NCIM 2688 at 3 ug/ml measured after 8 hrs relative to control; conditions: NCIM 2688, 8 h, read-out: GI; summary of the method: as §1
Escherichia coli [21] = assay: Growth inhibition of Escherichia coli NCIM 2688 at 30 ug/ml measured after 8 hrs relative to control; conditions: NCIM 2688, 8 h, read-out: GI; summary of the method: as §1
[22] = tested on: Mycobacterium tuberculosis; assay: Growth inhibition of Mycobacterium bovis BCG ATCC 35743 at dormant stage measured after 12 days by nitrate reductase dye based two fold dilution method; conditions: BCG str. ATCC 35743, 288 h; summary of the method: as §4
[23] = tested on: Mycobacterium tuberculosis; assay: Growth inhibition of Mycobacterium bovis BCG ATCC 35743 at active stage measured after 8 days by nitrate reductase dye based two fold dilution method; conditions: BCG str. ATCC 35743, 192 h; summary of the method: as §4
Pseudomonas fluorescens [24] = assay: Growth inhibition of Pseudomonas fluorescens NCIM 2036 at 3 ug/ml measured after 8 hrs relative to control; conditions: NCIM 2036, 8 h, read-out: GI; summary of the method: as §1
Bacillus subtilis [25] = assay: Antibacterial activity against Bacillus subtilis NCIM 2079 measured after 12 hrs; conditions: NCIM 2079, 12 h; summary of the method: as §1
Aspergillus niger = assay: Antifungal activity against Aspergillus niger NCIM 1196 by standard agar method; summary of the method: as §2

Compound	inhibition of growth at 3 µg/mL (Bacillus subtilis [1])	inhibition of growth at 30 µg/mL (Staphylococcus aureus [2])	MIC [3]	MIC (Aspergillus flavus)	IC50 [4]	IC90 [4]	inhibition of growth at 3 µg/mL [5]	MIC (Escherichia coli [6])	inhibition of growth at 10 µg/mL [7]	MIC (Candida albicans)	inhibition of growth at 30 µg/mL (Bacillus subtilis [8])	inhibition of growth at 3 µg/mL (Staphylococcus aureus [9])	inhibition of growth at 10 µg/mL (Pseudomonas fluorescens [10])	inhibition of growth at 10 µg/mL (Staphylococcus aureus [11])	IC50 [12]	IC90 [12]	inhibition of growth at 10 µg/mL (Bacillus subtilis [13])	inhibition of growth at 30 µg/mL [14]	MIC [15]	inhibition of growth at 30 µg/mL (Pseudomonas fluorescens [16])	also measured
O=C1NC(=S)S/C1=C\c1cc2ccccc2nc1Cl	7.53%	-28.2%	50 mg/L (≈ 163 µM)	150 mg/L (≈ 489 µM)	> 30 mg/L	> 30 mg/L	-80.1%	> 30 mg/L	-22.1%	150 mg/L (≈ 489 µM)	0.707%	-15.7%	-9.65%	-21.3%	> 30 mg/L	> 30 mg/L	0.915%	-43.1%	100 mg/L (≈ 326 µM)	5.4%	inhibition of growth at 10 µg/mL (Escherichia coli [17]): -14.7%; MIC (Staphylococcus aureus [18]): > 30 mg/L; MIC (Pseudomonas fluorescens [19]): > 30 mg/L; inhibition of growth at 3 µg/mL (Escherichia coli [20]): -40.6%; inhibition of growth at 30 µg/mL (Escherichia coli [21]): -28.5%; IC50 [22]: > 30 mg/L; IC90 [22]: > 30 mg/L; IC50 [23]: > 30 mg/L; IC90 [23]: > 30 mg/L; inhibition of growth at 3 µg/mL (Pseudomonas fluorescens [24]): -17.5%; MIC (Bacillus subtilis [25]): > 30 mg/L; MIC (Aspergillus niger): 100 mg/L (≈ 326 µM)
Cc1cccc2cc(/C=C3\SC(=S)N(CCC(=O)O)C3=O)c(Cl)nc12	-3.04%	-12.1%	100 mg/L (≈ 255 µM)	150 mg/L (≈ 382 µM)	> 30 mg/L	> 30 mg/L	17.2%	> 30 mg/L	27.9%	50 mg/L (≈ 127 µM)	-5.57%	-4.02%	-2.3%	-19.7%	> 30 mg/L	> 30 mg/L	-5.28%	24.8%	100 mg/L (≈ 255 µM)	16%	inhibition of growth at 10 µg/mL (Escherichia coli [17]): 4.27%; MIC (Staphylococcus aureus [18]): > 30 mg/L; MIC (Pseudomonas fluorescens [19]): > 30 mg/L; inhibition of growth at 3 µg/mL (Escherichia coli [20]): 8.12%; inhibition of growth at 30 µg/mL (Escherichia coli [21]): 10.5%; IC50 [22]: > 30 mg/L; IC90 [22]: > 30 mg/L; IC50 [23]: > 30 mg/L; IC90 [23]: > 30 mg/L; inhibition of growth at 3 µg/mL (Pseudomonas fluorescens [24]): 4.57%; MIC (Bacillus subtilis [25]): > 30 mg/L; MIC (Aspergillus niger): 75 mg/L (≈ 191 µM)
O=C(O)CCN1C(=O)/C(=C/c2cc3cc(F)ccc3nc2Cl)SC1=S	-5.16%	-23.8%	25 mg/L (≈ 63 µM)	25 mg/L (≈ 63 µM)	> 30 mg/L	> 30 mg/L	18.2%	> 30 mg/L	23.5%	50 mg/L (≈ 126 µM)	-9.07%	5.15%	-7.25%	-12.1%	> 30 mg/L	> 30 mg/L	-4.74%	59.8%	50 mg/L (≈ 126 µM)	7.54%	inhibition of growth at 10 µg/mL (Escherichia coli [17]): 21.4%; MIC (Staphylococcus aureus [18]): > 30 mg/L; MIC (Pseudomonas fluorescens [19]): > 30 mg/L; inhibition of growth at 3 µg/mL (Escherichia coli [20]): 15.7%; inhibition of growth at 30 µg/mL (Escherichia coli [21]): 22.4%; IC50 [22]: > 30 mg/L; IC90 [22]: > 30 mg/L; IC50 [23]: > 30 mg/L; IC90 [23]: > 30 mg/L; inhibition of growth at 3 µg/mL (Pseudomonas fluorescens [24]): 9.73%; MIC (Bacillus subtilis [25]): > 30 mg/L; MIC (Aspergillus niger): 25 mg/L (≈ 63 µM)
COc1ccc2nc(Cl)c(/C=C3\SC(=S)N(CCC(=O)O)C3=O)cc2c1	-6.61%	-16.1%	150 mg/L (≈ 367 µM)	100 mg/L (≈ 245 µM)	> 30 mg/L	> 30 mg/L	25.4%	> 30 mg/L	27.2%	125 mg/L (≈ 306 µM)	-3.99%	-2.06%	-17%	-21.7%	> 30 mg/L	> 30 mg/L	-1.08%	27.2%	175 mg/L (≈ 428 µM)	-27.3%	inhibition of growth at 10 µg/mL (Escherichia coli [17]): 14.4%; MIC (Staphylococcus aureus [18]): > 30 mg/L; MIC (Pseudomonas fluorescens [19]): > 30 mg/L; inhibition of growth at 3 µg/mL (Escherichia coli [20]): 20.7%; inhibition of growth at 30 µg/mL (Escherichia coli [21]): 13.5%; IC50 [22]: > 30 mg/L; IC90 [22]: > 30 mg/L; IC50 [23]: > 30 mg/L; IC90 [23]: > 30 mg/L; inhibition of growth at 3 µg/mL (Pseudomonas fluorescens [24]): -4.49%; MIC (Bacillus subtilis [25]): > 30 mg/L; MIC (Aspergillus niger): 175 mg/L (≈ 428 µM)
